Assay [1] deals with Staphylococcus aureus. As to the kind of experiment: Antimicrobial activity against Staphylococcus aureus ATCC 6538 by broth dilution method. Type of assay: functional. Put shortly:
(§1)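 Twofold serial broth dilution in Mueller Hinton Broth. […] Growth (drug-free), DMSO solvent and organism-free sterility tubes were included. Three replicates per organism, at least three independent experiments.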

The subject of assay [2] is Escherichia coli. Nature of the assay: Antimicrobial activity against Escherichia coli ATCC 8739 by broth dilution method. Type of assay: functional. The method in brief: as §1
The next assay concerns Priestia megaterium. As to the kind of experiment: Antimicrobial activity against Bacillus megaterium ATCC 19213 by broth dilution method. Type of assay: functional. Put shortly: as §1
The next assay concerns Candida tropicalis. As to the kind of experiment: Antimicrobial activity against Candida tropicalis ATCC 1369 by broth dilution method. Type of assay: functional. Put shortly: (§2)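 Fungi were tested by twofold serial broth dilution in Sabouraud Dextrose Broth. Inoculum was 1x10³ CFU/mL, with 48 h at 30 °C before MIC determination. Growth, DMSO solvent and sterility controls were included. Three replicates per organism, at least three independent experiments.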

In a further assay the test system is MCF7. As to the kind of experiment: Antitumor activity against human MCF7 cells after 72 hrs by MTT assay. The class given is functional, cell-based. As to conditions: MCF7, 72 h. Put shortly: (§3)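 Cells were kept at 37 °C in 5% CO₂, in medium with 2 mM glutamine and 10% FBS; HuDe fibroblasts were grown in DMEM. Compounds were freshly dissolved in DMSO (final ≤0.1% v/v; controls received equal solvent) and applied at 0.1–20 µM for 72 h. Viability was read by MTT. IC₅₀ was extrapolated from Hill-fitted dose–response curves, from at least three independent experiments.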

Assay [3] is described as follows: Inhibition of Escherichia coli topoisomerase 4 assessed as decatenation of kDNA after 30 mins by electrophoresis. Put shortly:
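E. coli topoisomerase IV decatenation of kinetoplast DNA was run in 40 mM HEPES-KOH pH 7.6 with 100 mM potassium glutamate, at varying compound amounts. Products were separated by agarose electrophoresis and quantified by gel documentation. IC₅₀ (µg/mL) is the concentration halving decatenation relative to drug-free enzyme control.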

For another assay, the system named is Bacillus subtilis. Nature of the assay: Antimicrobial activity against Bacillus subtilis ATCC 6633 by broth dilution method. Type of assay: functional. The method in brief:
as §1

Assay [4] can be described thus: Inhibition of Escherichia coli DNA gyrase assessed as reduction of DNA supercoiling activity using pBR322 DNA substrate after 30 mins by electrophoresis.
Another assay deals with NHDF. Nature of the assay: Antitumor activity against human NHDF cells after 72 hrs by MTT assay. Type of assay: functional, cell-based. Put shortly:
as §3

The next assay deals with Saccharomyces cerevisiae. Nature of the assay: Antimicrobial activity against Saccharomyces cerevisiae ATCC 9763 by broth dilution method. The class given is functional. The method in brief:
as §2

Assay [5] concerns Escherichia coli. As to the kind of experiment: Antimicrobial activity against quinilone-pencillin-resistant Escherichia coli clinical isolate by broth dilution method. Type of assay: functional.
For a further assay, the system named is Aspergillus niger. Nature of the assay: Antimicrobial activity against Aspergillus niger ATCC 6275 by broth dilution method. Type of assay: functional. Put shortly: as §2
Assay [6] has as its system Acinetobacter baumannii. As to the kind of experiment: Antimicrobial activity against quinilone-pencillin-resistant Acinetobacter baumannii clinical isolate by broth dilution method. The class given is functional.
For assay [7], the system named is Staphylococcus epidermidis. As to the kind of experiment: Antimicrobial activity against Staphylococcus epidermidis ATCC 12228 by broth dilution method. Type of assay: functional. The method in brief:
as §1

Assay [8] concerns Staphylococcus aureus. Nature of the assay: Antimicrobial activity against quinilone-pencillin-resistant Staphylococcus aureus isolate SAR 4790 by broth dilution method. The class given is functional. Put shortly:
(§4)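 Twofold serial broth dilution in Mueller Hinton Broth. […] Drug-free tubes, DMSO-only tubes and organism-free tubes served as growth, solvent and sterility controls. Three replicates per organism, at least three independent experiments.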

Assay [9] deals with Staphylococcus epidermidis. Nature of the assay: Antimicrobial activity against quinilone-pencillin-resistant Staphylococcus epidermidis clinical isolate by broth dilution method. The class given is functional.
Another assay concerns Bacillus cereus. As to the kind of experiment: Antimicrobial activity against Bacillus cereus ATCC 11778 by broth dilution method. Type of assay: functional. The method in brief: as §1
In a further assay the test system is Haemophilus influenzae. Nature of the assay: Antimicrobial activity against Haemophilus influenzae ATCC 19418 by broth dilution method. Type of assay: functional. Put shortly: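 H. influenzae was grown in Haemophilus Test Medium using twofold serial broth dilution. […] Drug-free, DMSO-only and organism-free control tubes were included. Triplicates, with at least three independent experiments.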

The nature of assay [10]: Antimicrobial activity against Bacillus thuringiensis var.kurstaki BGSC 4D1 by broth dilution method. The class given is functional, Bacillus thuringiensis serovar kurstaki. The method in brief: as §1
The subject of a further assay is A549. As to the kind of experiment: Antitumor activity against human A549 cells after 72 hrs by MTT assay. Type of assay: functional, cell-based. The note with it: A549, 72 h. The method in brief:
as §3

The subject of assay [11] is Acinetobacter baumannii. As to the kind of experiment: Antimicrobial activity against Acinetobacter baumannii ATCC 19606 by broth dilution method. The class given is functional. The method in brief: as §1
For assay [12], the system named is Staphylococcus aureus. As to the kind of experiment: Antimicrobial activity against quinilone-pencillin-resistant Staphylococcus aureus isolate SAR 72 by broth dilution method. Type of assay: functional. Put shortly: as §4
For a further assay, the system named is Pseudomonas aeruginosa. As to the kind of experiment: Antimicrobial activity against Pseudomonas aeruginosa ATCC 9027 by broth dilution method. Type of assay: functional. The method in brief:
as §1

In brackets after ≈: the same amount, converted by molar mass.

With `O=C(O)c1cn(C2CC2)c2sc3c4ccccc4[nH]c3c2c1=O`, the MIC with Staphylococcus aureus [1] is 0.003 µg/mL (≈ 0.00925 µM); in the assay on Escherichia coli [2] it was 25 µg/mL (≈ 77.1 µM); in the assay with Priestia megaterium, 0.015 ng/mL (≈ 4.62e-05 µM); against Candida tropicalis, greater than 100 µg/mL; with Bacillus subtilis, 0.015 ng/mL (≈ 4.62e-05 µM); against Saccharomyces cerevisiae it was greater than 100 µg/mL. Besides, the MIC against Escherichia coli [5] is greater than 100 µg/mL; against Aspergillus niger it was greater than 100 µg/mL; in the assay on Acinetobacter baumannii [6], greater than 100 µg/mL; in assay [7], 0.03 µg/mL (≈ 0.0925 µM); in the assay with Staphylococcus aureus [8] it was greater than 100 µg/mL; in assay [9] it was 3 µg/mL (≈ 9.25 µM). The MIC with Bacillus cereus was 0.007 µg/mL (≈ 0.0216 µM); with Haemophilus influenzae, 0.03 µg/mL (≈ 0.0925 µM); in assay [10], 0.007 µg/mL (≈ 0.0216 µM); in the assay on Acinetobacter baumannii [11], 0.07 µg/mL (≈ 0.216 µM); with Staphylococcus aureus [12], 0.7 µg/mL (≈ 2.16 µM); against Pseudomonas aeruginosa, greater than 100 µg/mL. In addition, the IC50 was 5.2 µM in the assay with MCF7; greater than 24 µg/mL in assay [3]; 1 µg/mL (≈ 3.08 µM) in assay [4]; greater than 10 µM in the assay on NHDF; 10 µM in the assay on A549.

Take `Cc1ccc2c(c1)[nH]c1c2sc2c1c(=O)c(C(=O)O)cn2C1CC1`: the MIC with Staphylococcus aureus [1] is 0.07 µg/mL (≈ 0.207 µM); in the assay with Escherichia coli [2], greater than 100 µg/mL; with Priestia megaterium it was 7 ng/mL (≈ 0.0207 µM); against Candida tropicalis, greater than 100 µg/mL; against Bacillus subtilis, 0.3 ng/mL (≈ 0.000887 µM); with Saccharomyces cerevisiae, greater than 100 µg/mL. For the same compound, the MIC was greater than 100 µg/mL in the assay on Aspergillus niger; greater than 100 µg/mL in the assay on Acinetobacter baumannii [6]; 0.3 µg/mL (≈ 0.887 µM) in [7]; greater than 100 µg/mL in the assay with Staphylococcus aureus [8]; 25 µg/mL (≈ 73.9 µM) in [9]; 0.3 µg/mL (≈ 0.887 µM) against Bacillus cereus. The MIC in the assay on Haemophilus influenzae is 1.5 µg/mL (≈ 4.43 µM); in assay [10], 0.15 µg/mL (≈ 0.443 µM); against Acinetobacter baumannii [11], 0.7 µg/mL (≈ 2.07 µM); with Staphylococcus aureus [12], 12 µg/mL (≈ 35.5 µM); against Pseudomonas aeruginosa it was greater than 100 µg/mL. Also, the IC50 with MCF7 was 2.8 µM; in the assay on NHDF, greater than 10 µM; in the assay on A549 it was 6.9 µM.

For the compound `COc1ccc2c(c1)[nH]c1c2sc2c1c(=O)c(C(=O)O)cn2C1CC1`, the MIC with Staphylococcus aureus [1] was 0.015 µg/mL (≈ 0.0423 µM); with Escherichia coli [2], greater than 100 µg/mL; against Priestia megaterium, 0.03 ng/mL (≈ 8.47e-05 µM); with Candida tropicalis, greater than 100 µg/mL; with Bacillus subtilis, 0.3 ng/mL (≈ 0.000847 µM); against Saccharomyces cerevisiae, greater than 100 µg/mL. Moreover, the MIC is greater than 100 µg/mL against Aspergillus niger; greater than 100 µg/mL in the assay on Acinetobacter baumannii [6]; 0.15 µg/mL (≈ 0.423 µM) in assay [7]; greater than 100 µg/mL against Staphylococcus aureus [8]; 6 µg/mL (≈ 16.9 µM) in assay [9]; 0.03 µg/mL (≈ 0.0847 µM) in the assay with Bacillus cereus. Also, the MIC in the assay with Haemophilus influenzae was 0.15 µg/mL (≈ 0.423 µM); in [10] it was 0.007 µg/mL (≈ 0.0198 µM); against Acinetobacter baumannii [11], 3 µg/mL (≈ 8.47 µM); against Staphylococcus aureus [12], 1.5 µg/mL (≈ 4.23 µM); in the assay with Pseudomonas aeruginosa, greater than 100 µg/mL. Further, the IC50 in the assay on MCF7 is 1.6 µM; in [3], greater than 24 µg/mL; in [4], 1.1 µg/mL (≈ 3.1 µM); with NHDF, greater than 10 µM; with A549 it was 2.6 µM.

For the compound `COc1c(C)cc2c([nH]c3c2sc2c3c(=O)c(C(=O)O)cn2C2CC2)c1C`, the MIC in the assay with Staphylococcus aureus [1] is 6 µg/mL (≈ 15.7 µM); against Escherichia coli [2], greater than 100 µg/mL; against Priestia megaterium, 3000 ng/mL (≈ 7.84 µM); with Candida tropicalis, greater than 100 µg/mL; against Bacillus subtilis, 3000 ng/mL (≈ 7.84 µM); against Saccharomyces cerevisiae, greater than 100 µg/mL. The MIC was greater than 100 µg/mL with Aspergillus niger; 3 µg/mL (≈ 7.84 µM) in [7]; greater than 100 µg/mL in the assay on Staphylococcus aureus [8]; 3 µg/mL (≈ 7.84 µM) in [9]; 3 µg/mL (≈ 7.84 µM) in the assay with Bacillus cereus; 6 µg/mL (≈ 15.7 µM) in the assay on Haemophilus influenzae. Also, the MIC was 1.5 µg/mL (≈ 3.92 µM) in assay [10], greater than 100 µg/mL against Acinetobacter baumannii [11], 3 µg/mL (≈ 7.84 µM) with Staphylococcus aureus [12] and greater than 100 µg/mL in the assay on Pseudomonas aeruginosa. The IC50 was 2.5 µM in the assay on MCF7, greater than 10 µM with NHDF and 4.7 µM with A549.

`O=C(O)c1cn(C2CC2)c2sc3c4ccc(F)cc4[nH]c3c2c1=O`: the MIC is 0.003 µg/mL (≈ 0.00876 µM) against Staphylococcus aureus [1]; 50 µg/mL (≈ 146 µM) with Escherichia coli [2]; 0.015 ng/mL (≈ 4.38e-05 µM) in the assay with Priestia megaterium; greater than 100 µg/mL in the assay with Candida tropicalis; 0.015 ng/mL (≈ 4.38e-05 µM) in the assay with Bacillus subtilis; 12 µg/mL (≈ 35.1 µM) in the assay on Saccharomyces cerevisiae. Also, the MIC is greater than 100 µg/mL with Escherichia coli [5]; greater than 100 µg/mL with Aspergillus niger; greater than 100 µg/mL in the assay on Acinetobacter baumannii [6]; 0.03 µg/mL (≈ 0.0876 µM) in assay [7]; greater than 100 µg/mL in the assay with Staphylococcus aureus [8]; 1.5 µg/mL (≈ 4.38 µM) in assay [9]. Moreover, the MIC is 0.007 µg/mL (≈ 0.0204 µM) in the assay on Bacillus cereus; 0.15 µg/mL (≈ 0.438 µM) in the assay on Haemophilus influenzae; 0.003 µg/mL (≈ 0.00876 µM) in assay [10]; 0.15 µg/mL (≈ 0.438 µM) against Acinetobacter baumannii [11]; 0.7 µg/mL (≈ 2.04 µM) with Staphylococcus aureus [12]; greater than 100 µg/mL with Pseudomonas aeruginosa. The IC50 was 1.9 µM in the assay on MCF7, greater than 10 µM in the assay on NHDF and 2.7 µM with A549.

Source of the values: ChEMBL document CHEMBL1765022, “Synthesis and biological evaluation of tetracyclic thienopyridones as antibacterial and antitumor agents” (Bioorg Med Chem, 2011).
